Compound activity: PubChem, Broad Institute
Shown are actives, neighbours in structure and some others; about 3.5% of the full set was active somewhere.
PGC1a acetyl inh: lowers PGC1a acetylation signal in U2OS cells. AlphaScreen anti-acetyl-lysine; with virally co-expressed GCN5 acetyltransferase. inhibition, % at 15.6 µM. actives 0.17% (n = 350,000);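 active means every replicate shows inhibition of at least 40%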
ERAP1 HTS inh: blocks human ERAP1 aminopeptidase activity; actives 0.15% (n = 340,000); inhibition, % at 10.7 µM; recombinant ERAP1, Leu-AMC fluorescence, 60 min; AID 652197;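 active means mean replicate inhibition of at least 30%, or all replicates individually reaching that 30% level; inactive means mean below 30% and not every replicate reaching it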
Cneo AK release: causes C. neoformans cell lysis; AID 651654; adenylate kinase release luminescence, 4 h; normalised: neutral wells 0, clomiphene wells 100; lysis activity, % at 15 µM; actives 0.2% (n = 360,000);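 active means mean lysis activity across replicates of at least 80%, whatever share of replicates individually reach that level; inactive means mean lysis activity below 80%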
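Material – log-phase Cryptococcus neoformans yeast cells · Input – 5 × 10^6 yeast cells/mL · Medium – fresh YPD growth medium · Doses – single compound concentration per well · Timing – static 4 h at 37 °C with compound, 1 h detection · Detection – adenylate kinase release luminescence · Read-out – signal increase indicating cell lysis · Control set – Clomiphene as positive lysis control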
Env fusion inh: blocks HIV Env-driven cell-cell fusion. HeLa-JRFL Env/CEM21 cell fusion, luciferase. inhibition, % at 12.3 µM. actives 1.1% (n = 360,000). AID 651610;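 active means mean replicate inhibition score of at least 50 and every replicate individually at or above 50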
Ecoli rRNA inh: inhibits bacterial ribosomal RNA function over humanized ribosomes. E. coli WT GFP vs humanized-ribosome RFP mutants, fluorescence, 24 h; stronger effect = lower value; DMSO median 0, no signal -100. GFP signal change (wild-type ribosome), % (test concentration not listed). actives 1.6% (n = 350,000). AID 720706;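 active means significant combined selectivity score with lowered wild-type GFP, culture density cut under 30%, mutant RFP and density less affected; inactive means any of these conditions unmet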
FGF22 binding: binders of recombinant human FGF22 by thermal shift | Q9HCT0 | SYPRO orange fluorescence; percent of sucrose octasulfate shift, DMSO zero | activity (Tm shift, normalised), % at 9.99 µM | actives 1.5% (n = 340,000) | AID 651658;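 active means mean Tm shift, scaled 0 neutral to 100 positive control, at about 1.3% or above, every replicate too, limit read from the data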
Target sequence (Q9HCT0 whole entry, looked up): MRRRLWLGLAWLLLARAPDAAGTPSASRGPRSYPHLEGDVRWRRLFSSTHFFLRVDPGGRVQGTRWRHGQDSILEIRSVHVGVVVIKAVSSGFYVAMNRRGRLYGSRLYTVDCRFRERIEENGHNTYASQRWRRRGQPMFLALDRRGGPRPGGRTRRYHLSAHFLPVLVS
A number is an active result; i = inactive; nt = not tested or not shown; ! = not confirmed by another sample; [ ] = remark or other dose.

SMILES	PGC1a acetyl inh	ERAP1 HTS inh	Cneo AK release	Env fusion inh	Ecoli rRNA inh	FGF22 binding
O=C(Nc1sc2c(c1C(=O)NCC(O)CO)CCCC2)c1ccccc1 (stereo unspecified)	nt	i	nt	i	i	i
CCOc1ccc(C(=O)CCC(=O)NNC(=O)c2ccncc2)cc1	i	i	i	nt	i	i
O=C(c1cc([N+](=O)[O-])ccc1N1CCOCC1)N1CCOCC1	i	i	i	i	i	43
Nc1ccccc1C(=O)NNc1c2ccccc2nc2ccccc12	i	i	i	i	-20	i
CC(=O)N1CCN(C(=O)c2ccc(-c3ccccc3Cl)o2)CC1	nt	i	i	nt	i	i
CC=Cc1ccc2n(c1=O)C[C@H]1[C@H](CO)[C@@H](C(=O)N[C@H](C)c3ccccc3)[C@@H]2N1CC (mixture of isomers)	nt	i	i	i	i	i
Cc1cccn2c(=O)c3cc(C(=O)NCCN4CCOCC4)c(=N)n(CCCN4CCOCC4)c3nc12	i	34.9	i	i	i	i
COc1ccc(C(=O)Nc2nc3ccccc3s2)c(OC)c1	nt	i	i	79.3	i	i
O=C(Nc1cccc(Cl)c1)Nc1cccc(Cl)c1	i	nt	i	52	nt	nt
CCCCn1c(/N=C/c2ccccc2NS(=O)(=O)c2ccc(C)cc2)nc2ccccc21	i	nt	i	i	nt	nt
CC(C)NCC(O)COc1ccc(Br)cc1 (stereo unspecified)	nt	i	nt	i	nt	44
Cc1c(O)ccc2c(CN3CCN(Cc4ccccc4)CC3)cc(=O)oc12	i	i	i	i	i	i
COc1ccc(NC(=O)N(C)C[C@H]2OCCCC[C@@H](C)Oc3ccc(N(C)C)cc3C(=O)N([C@@H](C)CO)C[C@@H]2C)cc1	i	i	i	i	i	i
Cc1ccc2c(c1)C(=O)C(=O)N2CCOc1ccccc1	i	i	i	i	-23.0	i
COc1ccc(N2CCN(Cc3cc(=O)oc4cc(C)c(Cl)c(C)c34)CC2)cc1	i	nt	i	nt	nt	nt
C[C@H]1CCCCO[C@@H](CN(C)Cc2ccccc2)[C@@H](C)CN([C@@H](C)CO)C(=O)c2cc(NC(=O)Nc3ccccc3)ccc2O1	i	i	i	68.9[16.7 µM]	i	i
COc1ccccc1C(=O)NC1CCCCCCC1	i	nt	i	i	nt	nt
O=C(c1ccc(F)cc1)C1CCN(CCn2c(=O)[nH]c3ccccc3c2=O)CC1	i	i	i	60.6!	nt	i
CCN(CC)C(=O)C1=C(C)N(Cc2ccccc2)C(=O)C(CC(=O)NC2CCCCC2)C1 (stereo unspecified)	i	i	i	i	i	44
O=C(O)c1ccc(Cl)c(NC(=S)NC(=O)c2cccc(COc3ccccc3)c2)c1	nt	i	i	i	i	i
O=C(C[C@H]1C[C@@H]2c3cc(NC(=O)C4CCOCC4)ccc3O[C@@H]2[C@H](CO)O1)NCCc1ccccc1	i	i	i	i	i	i
Cc1nc2ccccc2nc(C)c1=NOCc1cccc(Cl)c1	i	i	i	69	i	i
COC(=O)C1=C(C)N(Cc2cccnc2)C(=O)C1	nt	nt	i	i	nt	nt
O=C(Nc1cc(Cl)ccc1-n1cncn1)c1ccc(Br)o1	nt	i	nt	i	i	13
Cc1ccccc1C(=O)NC(=S)Nc1ccc(Cc2ccncc2)cc1	i	nt	i	i	nt	nt
SMILES	PGC1a acetyl inh	ERAP1 HTS inh	Cneo AK release	Env fusion inh	Ecoli rRNA inh	FGF22 binding
Fc1ccc(-c2nc(-c3cccs3)[nH]c2-c2ccc(F)cc2)cc1	i	i	i	nt	i	i
CC(C)c1ccc(N(C(=O)c2csnn2)C(C(=O)NC2CCCC2)c2ccncc2)cc1 (stereo unspecified)	i	i	i	77	i	i
C[C@H](CO)N1C[C@H](C)[C@H](CN(C)Cc2cccnc2)OCc2ccccc2-c2c(n(C)c3ccccc23)C1=O	i	i	i	58.7[16.7 µM]	i	i
Cc1ccc(C)c(N(C(=O)c2nsc(Cl)c2Cl)C(C(=O)NC2CCCC2)c2ccc(O)cc2)c1 (stereo unspecified)	i	nt	i	89	nt	nt
CC(=O)Nc1ccc2c(c1)Cc1cc(N3C(=O)C=CC3=O)ccc1-2	i	34	i	i	-28	i
COc1ccc2oc(C(=O)Nc3ccc(C)cn3)c(C)c2c1	nt	i	i	i	i	i
COc1ccc(/C=C2\SC(N)=NC2=O)cc1Cl	nt	i	i	i	i	i
C/C(=N\OCc1ccc(C#N)cc1)c1ccccc1	nt	i	nt	i	i	44
